Hits are enriched below; roughly 1.8% of the tested compounds scored in any of these assays.
SUMO1 PPI mod = modulators of SUMO1 protein-protein interactions, primary screen, biochemical, uHTS; Small ubiquitin-related modifier 1 (Homo sapiens), P63165; SUMO1 binding to a labelled peptide, TR-FRET, 1 h; inhibition, % at 20 µM; 0.33% of 360,000 active; in the data active = inhibition above about 37%
Target sequence (P63165 whole entry, looked up): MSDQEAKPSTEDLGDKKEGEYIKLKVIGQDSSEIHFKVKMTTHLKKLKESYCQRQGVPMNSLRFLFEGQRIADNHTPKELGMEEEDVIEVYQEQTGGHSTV
Scp1 inh = Scp-1 phosphatase inhibitors, primary screen, biochemical, colorimetric, uHTS; 0.88% of 340,000 active; inhibition, % at 20 µM; AID 493091, 2011; Carboxy-terminal domain RNA polymerase II polypeptide A small phosphatase 1 (Homo …; Recombinant Scp1, phosphopeptide, malachite green phosphate absorbance;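 active = inhibition above about 50% at 20 µM, limit read from the data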;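 note: plate controls were DMSO wells with enzyme for no effect and wells lacking enzyme for full effect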
Target sequence (Q9GZU7 76-261 limits assumed): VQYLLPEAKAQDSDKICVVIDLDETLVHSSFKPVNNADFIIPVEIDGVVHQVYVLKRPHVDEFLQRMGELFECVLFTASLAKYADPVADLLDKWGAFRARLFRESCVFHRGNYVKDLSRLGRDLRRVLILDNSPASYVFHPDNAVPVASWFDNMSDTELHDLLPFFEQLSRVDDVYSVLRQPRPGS
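Assay system: SCP-1 catalytic fragment, aa 76-261 | Buffer or medium: Tris acetate buffer pH 5.5 with MgCl2 and Tween-20 | Compound: One concentration, 20 µM, with 1.0% DMSO | Also added: Phospho 17-mer peptide substrate | Signal: Absorbance at 630 nm | Incubation: 45 min enzyme reaction at room temperature | Measure: % inhibition of SCP-1 phosphate liberation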
STEP inh = STEP phosphatase inhibitors, primary screen, biochemical, fluorescence intensity, uHTS. recombinant STEP, OMFP fluorogenic substrate. inhibition, % at 20 µM. 0.25% of 360,000 active. Tyrosine-protein phosphatase non-receptor type 5 (Homo sapiens), P54829;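 active = inhibition at 20 µM, scaled per plate between control wells, above about 37%, limit read from the data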;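 note: 0% = DMSO with enzyme and substrate and 100% = substrate only without enzyme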
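Test system: STEP tyrosine phosphatase / Reagent: OMFP at 25 µM / Doses: 20 µM, 1% DMSO / Read-out: percent inhibition scaled to no-enzyme and uninhibited-enzyme controls, plate-pattern corrected / Detection: FITC-channel fluorescence of OMFP product / Medium: Bis-Tris buffer pH 6.0, 2.5 mM DTT, 0.005% Tween 20 / Schedule: 20 min at room temperature, dark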
LMPTP block = LMPTP phosphatase inhibitors, primary screen, biochemical, fluorescence intensity, uHTS; Low molecular weight phosphotyrosine protein phosphatase (Homo sapiens), P24666; recombinant LMPTP-A, OMFP fluorogenic substrate; inhibition, % at 20 µM; 0.22% of 360,000 active;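 active = compounds that cut the enzyme signal by at least half of the control window in the single-dose screen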;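 note: plate controls were DMSO wells with enzyme plus substrate for no effect and substrate without enzyme for full effect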
Target sequence (P24666 whole entry, looked up): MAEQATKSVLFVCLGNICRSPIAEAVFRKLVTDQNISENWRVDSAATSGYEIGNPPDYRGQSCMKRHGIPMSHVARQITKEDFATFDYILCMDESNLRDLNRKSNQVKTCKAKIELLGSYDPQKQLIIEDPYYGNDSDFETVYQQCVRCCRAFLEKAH
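Test system: LMPTP-A phosphatase enzyme. Amount: LMPTP-A at 0.625 nM final in the reaction. Reagent: OMFP substrate, 400 µM final. Times: 50 min at room temperature. Signal: endpoint fluorescence intensity from OMFP dephosphorylation. Read-out basis: % inhibition. Benchmarks: no-enzyme and uninhibited controls.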
DNMT1 block = human DNMT1 methyltransferase inhibitors, primary screen, biochemical, molecular beacon, fluorescence, HinP1I cleavage, uHTS | DNA (cytosine-5)-methyltransferase 1 (Homo sapiens), P26358 | inhibition (reported as % activation of signal), % at 10 µM | 0.83% of 360,000 active; in the data active = inhibition above about 50%
Beacon interf DR = spectral interference with molecular beacon fluorescence, dose response, artefact control for DNMT1 inhibitor project, biochemical, fluorescent molecular beacon; 200 tested, under 10 active; IC50, µM; spectral interference counter-screen; AID 602382, 2012; shares compounds with DNMT1 block; call rule not given here
DNMT1 inh conf = DNMT1 methyltransferase inhibitor retest, confirmation, biochemical, molecular beacon, fluorescence, single concentration; 8% of 2,300 active; shares compounds with DNMT1 block; inhibition, % at 10 µM; DNMT1 molecular beacon HinP1I cleavage;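 active = average inhibition of at least 30% in the single-concentration confirmation test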
DNMT1 interf = shows spectral interference in the DNMT1 beacon assay | shares compounds with DNMT1 block | DNMT1 molecular beacon spectral interference counterscreen, fluorescence 485/520 | activation (fluorescence interference), % at 10 µM | 1% of 2,300 active;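 active = activation of at least 30% at 10 µM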;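 note: DNMT1 catalytic domain with a HinP1I cleavage step and a FAM/dabcyl DNA beacon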
The depositor's hits bear a star.

`CC(=O)Nc1ccc(NC(=O)C2CCCN2C(=O)NCc2ccccc2)cc1` (configuration not stated) gave SUMO1 PPI mod 1, Scp1 inh -7, STEP inh 4, LMPTP block -1, DNMT1 block 88*, DNMT1 inh conf 2 and DNMT1 interf 3.
Screening O=C(/C=C/c1ccc(Cl)cc1)NC(=S)Nc1ccc(NC(=O)c2ccco2)cc1 returned SUMO1 PPI mod 4, Scp1 inh 0, STEP inh -5, LMPTP block 1, DNMT1 block 58*, DNMT1 inh conf 2 and DNMT1 interf -3.
O=C1Nc2c(Cl)cc(Cl)cc2C1=O was read as SUMO1 PPI mod -5, Scp1 inh -2, STEP inh 2, LMPTP block 0, DNMT1 block 60*, Beacon interf DR >99, DNMT1 inh conf 16 and DNMT1 interf -13.
Screening O=C(Nc1ccc(C(F)(F)F)cc1)C1CCN(S(=O)(=O)c2ccc(N3CCCC3=O)cc2)CC1 returned SUMO1 PPI mod 3, Scp1 inh -7, STEP inh -1, LMPTP block 0 and DNMT1 block -5.
Screening Cc1ccc(NC(=O)c2ccc3c(c2)C(=O)N(c2ccccc2C)C3=O)nc1 returned SUMO1 PPI mod -33, Scp1 inh 0, STEP inh -5, LMPTP block 1, DNMT1 block 80*, DNMT1 inh conf 2 and DNMT1 interf 3.
Screening Cc1ccc(/C=c2\sc3nc(-c4ccco4)nn3c2=O)o1 returned SUMO1 PPI mod 44*, Scp1 inh 81*, STEP inh 72*, LMPTP block 61*, DNMT1 block 105*, DNMT1 inh conf 0 and DNMT1 interf -1.
For O=C(CSc1ccc2ccccc2n1)Nc1nsc(-c2ccc(Cl)cc2)n1 the results were SUMO1 PPI mod 43*, Scp1 inh 0, STEP inh 14, LMPTP block 56*, DNMT1 block 77*, DNMT1 inh conf 1 and DNMT1 interf -3.
COc1ccc(C(CNC(=O)COc2ccccc2C)N2CCCCC2)cc1 (configuration not stated) was read as SUMO1 PPI mod 0, Scp1 inh 1, STEP inh 0, LMPTP block 0 and DNMT1 block 0.
`Cc1ccc(-c2nn(-c3ccccc3)cc2C=C2SC(=S)N(CCS(=O)(=O)O)C2=O)cc1` gave SUMO1 PPI mod 72*, STEP inh 5, LMPTP block 82*, DNMT1 block 76*, Beacon interf DR >99, DNMT1 inh conf 107* and DNMT1 interf -14.
Screening Cc1cc(/C=C(\C#N)C(=O)NCc2ccccc2)c(C)[nH]1 returned SUMO1 PPI mod -20, STEP inh 0, LMPTP block -2 and DNMT1 block 1.
Screening O=C(/C=C/c1ccc(Cl)cc1Cl)N1CCN(c2ccccc2[N+](=O)[O-])CC1 returned SUMO1 PPI mod 0, Scp1 inh -14, STEP inh 4, LMPTP block 7, DNMT1 block 92*, DNMT1 inh conf 1 and DNMT1 interf -2.
`COc1ccc(C(=O)COc2ncnc3cc(Cl)ccc23)cc1` gave SUMO1 PPI mod 5, Scp1 inh -10, STEP inh 0, LMPTP block -1 and DNMT1 block 0.
Screening COc1ccc(NC(=O)NNC(=O)c2ccc(-c3ccccc3)cc2)c(OC)c1 returned SUMO1 PPI mod 2, Scp1 inh 2, STEP inh 5, LMPTP block 4 and DNMT1 block 2.
`O=C(c1cc2ccccc2o1)N1CCN(c2ccccn2)CC1` gave SUMO1 PPI mod -2, Scp1 inh -13, STEP inh -2, LMPTP block 0 and DNMT1 block 2.
Screening C=CCn1c(SCc2nc3sc4c(c3c(=O)[nH]2)CCCC4)nc2ccccc2c1=O returned SUMO1 PPI mod 0, Scp1 inh -10, STEP inh -2, LMPTP block 0, DNMT1 block 55*, DNMT1 inh conf 0 and DNMT1 interf -9.
Cc1cccc(NC(=O)NCc2ccc3c(c2)cc(C)n3C)c1 was read as SUMO1 PPI mod -45, Scp1 inh -6, STEP inh -2, LMPTP block 5, DNMT1 block 57*, DNMT1 inh conf 0 and DNMT1 interf 1.
`O=C(NCc1ccccc1Br)c1cccc2c1C(=O)c1ccc(N3CCC(Cc4ccccc4)CC3)cc1S2(=O)=O` gave SUMO1 PPI mod -3, Scp1 inh -11, STEP inh -1, LMPTP block 3 and DNMT1 block 21.
`CCc1nc2ccc(C(=O)NCc3ccc4c(c3)OCO4)cn2c1N(C)CCC(C)C` gave SUMO1 PPI mod 3, STEP inh -3, LMPTP block 2 and DNMT1 block -13.
For CC(C)(C)c1ccc(OCC(=O)Nc2ccc(-c3nc4cccnc4o3)cc2)cc1 the results were SUMO1 PPI mod 3, Scp1 inh 18, STEP inh 0, LMPTP block 6, DNMT1 block 55*, DNMT1 inh conf 0 and DNMT1 interf 2.
`CCc1nc2ccc(C(=O)N3CCCC(C(N)=O)C3)cn2c1N(C)Cc1ccc(OC)cc1` (configuration not stated) gave SUMO1 PPI mod 1, STEP inh -2, LMPTP block -1 and DNMT1 block 5.
`COc1cc(CCc2ccccc2)c(C(=O)O)c(O)c1C/C=C(/C)CCC=C(C)C` gave SUMO1 PPI mod 77*, Scp1 inh 1, STEP inh -1, LMPTP block 2, DNMT1 block 61*, Beacon interf DR >99, DNMT1 inh conf 84* and DNMT1 interf -9.
